Results taken from ChEMBL document CHEMBL1165950, “Design and synthesis of new potent anticancer pyrazoles with high FLT3 kinase inhibitory selectivity” (Bioorg Med Chem, 2010).

Tests used:
Assay type in all cases: functional
SF-539 [1] = experiment: Cytotoxicity against human SF539 cells assessed as cell growth at 10 uM; details: read-out: Activity
How it was run: (§1)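 NCI-60 screen: cells grown in RPMI 1640 with 5% FBS and 2 mM L-glutamine, plated at 5000–40,000 cells/well according to doubling time, and preincubated 24 h at 37 °C, 5% CO2. The single 10 µM dose (DMSO stock) was added, then incubated 48 h. Cells were TCA-fixed and stained with 0.4% SRB, read at 515 nm, and growth % calculated against time-zero and control plates.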

SR [2] = experiment: Cytotoxicity against human SR cells assessed as cell growth at 100 nM after 48 hrs by sulforhodamine B assay; details: read-out: Activity
BT-549 = experiment: Cytotoxicity against human BT549 cells assessed as cell growth at 10 uM; details: read-out: Activity
How it was run: (§2)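 Single-dose NCI-60 screen at 10 µM. Cells were grown in RPMI 1640 with 5% FBS and 2 mM L-glutamine, then treated for 48 h at 37 °C. Protein was measured by SRB staining with absorbance at 515 nm. Percentage growth was recorded, and inhibition percentage was calculated as 100 minus growth percentage.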

NCI-H322M = experiment: Growth inhibition of human NCI-H322M cells after 48 hrs by sulforhodamine B assay; details: for CC50: read-out: LC50 (the source's name)
How it was run: (§3)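 NCI 60-cell screen, five-dose mode. Cells grown in RPMI 1640 with 5% FBS and 2 mM L-glutamine and plated at 5000-40,000 cells/well according to doubling time. After 24 h preincubation, a Tz plate was TCA-fixed. Five concentrations (10-fold or 1/2 log dilutions) were applied for 48 h at 37 °C. SRB staining read at 515 nm. IC50 taken from [(Ti-Tz)/(C-Tz)]×100 = 50.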

SR [3] = experiment: Growth inhibition of human SR cells after 48 hrs by sulforhodamine B assay; how it was run: as §3
SF-539 [4] = experiment: Cytotoxicity against human SF539 cells assessed as cell growth at 10 uM after 48 hrs by sulforhodamine B assay; details: SF-539, 48 h, read-out: Activity
SK-MEL-2 = experiment: Cytotoxicity against human SK-MEL-2 cells assessed as cell growth at 100 nM after 48 hrs by sulforhodamine B assay; details: SK-MEL-2, 48 h, read-out: Activity
SR [5] = experiment: Cytotoxicity against human SR cells assessed as cell growth at 1 uM after 48 hrs by sulforhodamine B assay; details: read-out: Activity
EKVX = experiment: Cytotoxicity against human EKVX cells assessed as cell growth at 1 uM after 48 hrs by sulforhodamine B assay; details: read-out: Activity
MOLT-4 = experiment: Cytotoxicity against human MOLT4 cells assessed as cell growth at 1 uM after 48 hrs by sulforhodamine B assay; details: MOLT-4, 48 h, read-out: Activity
COLO 205 = experiment: Cytotoxicity against human COLO205 cells assessed as cell growth at 10 uM after 48 hrs by sulforhodamine B assay; details: COLO 205, 48 h, read-out: Activity
UACC-257 = experiment: Cytotoxicity against human UACC257 cells assessed as cell growth at 10 uM after 48 hrs by sulforhodamine B assay; details: UACC-257, 48 h, read-out: Activity
CCRF-CEM = experiment: Cytotoxicity against human CCRF-CEM cells assessed as cell growth at 1 uM after 48 hrs by sulforhodamine B assay; details: read-out: Activity
How it was run: (§4)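 NCI-60 five-dose screen. Cells were grown in RPMI 1640 with 5% FBS and 2 mM L-glutamine, plated at 5000–40,000 cells/well and preincubated for 24 h. Time-zero plates were TCA-fixed. DMSO-solubilized drug was added at five concentrations (10-fold or ½-log serial dilutions) for 48 h at 37 °C, 5% CO2. Cells were TCA-fixed, stained with 0.4% SRB and read at 515 nm. Percent growth used time-zero, control and test absorbances.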

NCI-H226 [6] = experiment: Growth inhibition of human NCI-H226 cells after 48 hrs by sulforhodamine B assay; details: NCI-H226, 48 h; for CC50: read-out: LC50 (the source's name); how it was run: as §3
NCI-H522 = experiment: Cytotoxicity against human NCI-H522 cells assessed as cell growth at 1 uM after 48 hrs by sulforhodamine B assay; details: NCI-H522, 48 h, read-out: Activity
CAKI-1 [7] = experiment: Growth inhibition of human Caki1 cells after 48 hrs by sulforhodamine B assay; details: CAKI-1, 48 h; for CC50: read-out: LC50 (the source's name)
How it was run: (§5)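 NCI five-dose SRB assay in RPMI 1640 with 5% FBS and 2 mM L-glutamine. Cells were preincubated 24 h, then exposed 48 h at 37 °C to five concentrations (10-fold or half-log serial dilutions from DMSO stocks). TCA fixation, SRB staining, and absorbance at 515 nm followed. IC50 was taken where [(Ti−Tz)/(C−Tz)]×100 = 50, with Tz as time-zero cell density.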

SF-295 = experiment: Cytotoxicity against human SF295 cells assessed as cell growth at 10 uM after 48 hrs by sulforhodamine B assay; details: SF-295, 48 h, read-out: Activity
SNB-19 [8] = experiment: Cytotoxicity against human SNB19 cells assessed as cell growth at 0.001 uM after 48 hrs by sulforhodamine B assay; details: SNB-19, 48 h, read-out: Activity
Malme-3M = experiment: Cytotoxicity against human MALME-3M cells assessed as cell growth at 0.001 uM after 48 hrs by sulforhodamine B assay; details: read-out: Activity
A498 = experiment: Cytotoxicity against human A498 cells assessed as cell growth at 0.01 uM after 48 hrs by sulforhodamine B assay; details: A498, 48 h, read-out: Activity; how it was run: as §4
SNB-19 [9] = experiment: Cytotoxicity against human SNB19 cells assessed as cell growth at 10 uM; details: read-out: Activity; how it was run: as §1
SF-268 = experiment: Cytotoxicity against human SF268 cells assessed as cell growth at 10 uM; details: read-out: Activity; how it was run: as §1
A549 = experiment: Growth inhibition of human A549 cells after 48 hrs by sulforhodamine B assay; details: A549, 48 h; how it was run: as §5
CAKI-1 [10] = experiment: Cytotoxicity against human Caki1 cells assessed as cell growth at 10 uM after 48 hrs by sulforhodamine B assay; details: CAKI-1, 48 h, read-out: Activity
NCI-H226 [11] = experiment: Cytotoxicity against human NCI-H226 cells assessed as cell growth at 100 nM after 48 hrs by sulforhodamine B assay; details: NCI-H226, 48 h, read-out: Activity
UO-31 = experiment: Cytotoxicity against human UO31 cells assessed as cell growth at 0.01 uM after 48 hrs by sulforhodamine B assay; details: UO-31, 48 h, read-out: Activity
HOP-92 [12] = experiment: Cytotoxicity against human HOP92 cells assessed as cell growth at 100 nM after 48 hrs by sulforhodamine B assay; details: HOP-92, 48 h, read-out: Activity
NCI-H460 = experiment: Cytotoxicity against human NCI-H460 cells assessed as cell growth at 1 uM after 48 hrs by sulforhodamine B assay; details: NCI-H460, 48 h, read-out: Activity
HOP-92 [13] = experiment: Cytotoxicity against human HOP92 cells assessed as cell growth at 10 uM; details: read-out: Activity; how it was run: as §2

Compound	growth at 10 µM (SF-539 [1]) [%]	growth at 10 µM (BT-549) [%]	TGI (NCI-H322M) [µM]	CC50 (NCI-H322M) [µM]	growth at 10 µM (SF-539 [4]) [%]	growth at 0.1 µM (SK-MEL-2) [%]	growth at 1 µM (EKVX) [%]	growth at 1 µM (MOLT-4) [%]	growth at 10 µM (COLO 205) [%]	growth at 10 µM (UACC-257) [%]	growth at 1 µM (CCRF-CEM) [%]	growth at 1 µM (NCI-H522) [%]	GI50 (CAKI-1 [7]) [µM]	TGI (CAKI-1 [7]) [µM]	CC50 (CAKI-1 [7]) [µM]	growth at 0.001 µM (SNB-19 [8]) [%]	growth at 0.001 µM (Malme-3M) [%]	growth at 0.01 µM (A498) [%]	growth at 10 µM (SNB-19 [9]) [%]	growth at 10 µM (SF-268) [%]	other results
Cc1cc(O)cc(-c2nn(CC#N)cc2-c2ccnc(-c3ccc(Oc4ccccc4)cc3)c2)c1	75.5	76.1	19.2	48.6	-85	101	-4	-16	-96	-93	6	2	1.8	5.78	41	101	88	78	72.8	71.8	growth at 0.1 µM (SR [2]): 96%; GI50 (NCI-H322M): 5.68 µM; GI50 (SR [3]): 3.77 µM; LC50 (concentration killing 50% of cells) (SR [3]): > 100 µM; TGI (SR [3]): 37.2 µM; growth at 1 µM (SR [5]): 16%; GI50 (NCI-H226 [6]): 3.22 µM; TGI (NCI-H226 [6]): 12.2 µM; CC50 (NCI-H226 [6]): 64.5 µM; growth at 10 µM (SF-295): -61%; GI50 (A549): 2 µM; LC50 (A549): 24.7 µM; TGI (A549): 5.07 µM; growth at 10 µM (CAKI-1 [10]): -67%; growth at 0.1 µM (NCI-H226 [11]): 95%; growth at 0.01 µM (UO-31): 85%; growth at 0.1 µM (HOP-92 [12]): 70%; growth at 1 µM (NCI-H460): -79%
COc1cc(C)cc(-c2nn(CC#N)cc2-c2ccnc(-c3ccc(N(C)C)cc3)c2)c1	-17.5	-28.5	> 1	> 100	-38	50	28	13	-61	13	16	-61	0.345	18.2	> 100	102	88	88	15.9	24.5	growth at 0.1 µM (SR [2]): 26%; GI50 (SR [3]): 0.461 µM; LC50 (concentration killing 50% of cells) (SR [3]): > 100 µM; TGI (SR [3]): > 10 µM; growth at 1 µM (SR [5]): 18%; GI50 (NCI-H226 [6]): 0.968 µM; TGI (NCI-H226 [6]): 127 µM; CC50 (NCI-H226 [6]): > 100 µM; growth at 10 µM (SF-295): -32%; GI50 (A549): 0.583 µM; LC50 (A549): > 100 µM; TGI (A549): 483 µM; growth at 10 µM (CAKI-1 [10]): -11%; growth at 0.1 µM (NCI-H226 [11]): 49%; growth at 0.01 µM (UO-31): 92%; growth at 0.1 µM (HOP-92 [12]): 35%; growth at 1 µM (NCI-H460): -27%
Cc1cc(O)cc(-c2nn(CC#N)cc2-c2ccnc(-c3ccc(N(C)C)cc3)c2)c1	21.7	31.8	59.8	> 100	-71	112	29	11	-82	-25	13	-13	2.89	16.4	> 100	96	91	80	46.4	59.5	growth at 0.1 µM (SR [2]): 74%; GI50 (NCI-H322M): 6.08 µM; GI50 (SR [3]): 2.64 µM; LC50 (concentration killing 50% of cells) (SR [3]): > 100 µM; TGI (SR [3]): > 100 µM; growth at 1 µM (SR [5]): 17%; growth at 10 µM (HOP-92 [13]): 32.4%; GI50 (NCI-H226 [6]): 4.18 µM; TGI (NCI-H226 [6]): 21.8 µM; CC50 (NCI-H226 [6]): > 100 µM; growth at 10 µM (SF-295): -54%; GI50 (A549): 4.18 µM; LC50 (A549): > 100 µM; TGI (A549): 54.5 µM; growth at 10 µM (CAKI-1 [10]): -31%; growth at 0.1 µM (NCI-H226 [11]): 100%; growth at 0.01 µM (UO-31): 84%; growth at 0.1 µM (HOP-92 [12]): 73%
COc1cc(C)cc(-c2nn(CC#N)cc2-c2ccc(-c3cccc(C(C)=O)c3)nc2)c1	5.94	25.4	50.8	> 100	-48	88	24	19	-62	3	13	-14	1.91	10.5	> 100	101	97	60	27.8	49.3	growth at 0.1 µM (SR [2]): 57%; GI50 (NCI-H322M): 4.36 µM; GI50 (SR [3]): 1.62 µM; LC50 (concentration killing 50% of cells) (SR [3]): > 100 µM; TGI (SR [3]): > 100 µM; growth at 1 µM (SR [5]): 22%; growth at 10 µM (HOP-92 [13]): 48.4%; GI50 (NCI-H226 [6]): 4.29 µM; TGI (NCI-H226 [6]): 82.3 µM; CC50 (NCI-H226 [6]): > 100 µM; GI50 (A549): 3.87 µM; LC50 (A549): > 100 µM; TGI (A549): 30.8 µM; growth at 10 µM (CAKI-1 [10]): -18%; growth at 0.1 µM (NCI-H226 [11]): 86%; growth at 0.01 µM (UO-31): 86%; growth at 0.1 µM (HOP-92 [12]): 89%; growth at 1 µM (NCI-H460): -27%
COc1cc(C)cc(-c2c(-c3ccnc(-c4ccc(N(C)C)cc4)c3)cnn2CC#N)c1	-7.06	-26.5	> 100	> 100	2	14	9	-2	4	18	6	-53	0.0369	0.0893	> 100	90	97	40	26.5	26.4	GI50 (NCI-H322M): 0.331 µM; growth at 10 µM (HOP-92 [13]): 29.1%; growth at 10 µM (SF-295): -30%; GI50 (A549): 0.155 µM; LC50 (A549): > 100 µM; TGI (A549): > 100 µM; growth at 10 µM (CAKI-1 [10]): -25%; growth at 0.01 µM (UO-31): 63%; growth at 0.1 µM (HOP-92 [12]): -3%; growth at 1 µM (NCI-H460): -53%
